PubChem BioAssay AID588582 (Sanford-Burnham Center for Chemical Genomics, 2011)
Active and inactive are the calls of the source.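 How the source made its calls: active means mean EC50 at or below 20 µM; inactive means the rest.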

Target: CHO-XBP1 luciferase reporter, IRE1-XBP1 arm activation
Assay: activators of UPR adaptive arm reporter – cell-based, luciferase luminescence, set 2, counter-screen for UPR apoptotic arm activator project, SAR follow-up (AID 588582)
Outline: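 Test system: CHO-XBP1 luciferase reporter cells. Timing: cells plated 16–18 h before dosing, compound exposure 6 h at 37 °C. Signal: Steady-Glo luminescence. Doses: concentration series, DMSO ≤1% final.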

Structure (SMILES) | EC50
Cn1c([N+](=O)[O-])cnc1C(=O)Nc1ccc(S(=O)(=O)N2CCC(C)(C)CC2)cc1 | > 80 µM (inactive)
O=C(Nc1ccc(S(=O)(=O)N2CCC(Cl)CC2)cc1)c1ccc([N+](=O)[O-])o1 | > 80 µM (inactive)
O=C(Nc1ccc(S(=O)(=O)C2CCOCC2)cc1)c1ccc([N+](=O)[O-])o1 | > 80 µM (inactive)
O=C(Nc1nc2ccc(Cl)cc2s1)c1ccccn1 | > 80 µM (inactive)
O=C(Nc1nc2cc(F)c(F)cc2s1)c1ccccn1 | > 80 µM (inactive)
O=C(Nc1nc2cc(F)ccc2s1)c1ccccn1 | > 80 µM (inactive)
O=C(Nc1ccc(S(=O)(=O)N2CCC3(CCCCC3)CC2)cc1)c1ccc([N+](=O)[O-])o1 | > 80 µM (inactive)
CC1(C)CCN(S(=O)(=O)c2ccc(NC(=O)c3ccc(C(F)(F)F)o3)cc2)CC1 | > 80 µM (inactive)
O=C(Nc1nc2c(F)c(F)ccc2s1)c1ccccn1 | > 80 µM (inactive)
O=C(Nc1nc2cccc(F)c2s1)c1ccccn1 | > 80 µM (inactive)
O=C(Nc1nc2c(F)ccc(F)c2s1)c1ccccn1 | > 80 µM (inactive)
CC1CN(S(=O)(=O)c2ccc(NC(=O)c3ccc([N+](=O)[O-])o3)cc2)CC(C)O1 (stereo not drawn) | > 80 µM (inactive)
O=C(Nc1ccc(S(=O)(=O)N2CCC(F)CC2)cc1)c1ccc([N+](=O)[O-])o1 | > 80 µM (inactive)
O=C(Nc1nc2cc(F)cc(F)c2s1)c1ccccn1 | > 80 µM (inactive)
O=C(Nc1nc2ccc(C(F)(F)F)cc2s1)c1ccccn1 | > 80 µM (inactive)
CC(C)(C)C1CCN(S(=O)(=O)c2ccc(NC(=O)c3ccc([N+](=O)[O-])o3)cc2)CC1 | > 80 µM (inactive)
CC1(C)CCN(S(=O)(=O)c2ccc(NC(=O)c3cccc([N+](=O)[O-])c3)cc2)CC1 | > 80 µM (inactive)
O=C(Nc1nc2ccc(F)c(F)c2s1)c1ccccn1 | > 80 µM (inactive)
